Data as given in PubChem BioAssay.
Activity calls are given as the source filed them.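 How the source made its calls: active means growth inhibition above a set limit, 3 SD over mean compound inhibition, in both replicates (cut at about 43% in these data); inconclusive means above the limit in only one replicate; inactive means at or below the limit in both replicates.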

Assay: Restrictive medium S. cerevisiae growth inhibition, OD615, pilot screen of yeast lifespan reduction project, restrictive growth control (AID 706);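 further: modified DeaD lifespan yeast strain shifted to restrictive glucose medium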
Conditions: OD615, 48 h, at 10 µM, hits give high values
Summary of the method: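 material = engineered S. cerevisiae DeaD strain | buffer or medium = glucose-based CSMM-D restrictive medium | dosing = one concentration, 10 µM final, 0.25% DMSO | schedule = 4 h pre-growth plus 48 h compound exposure, 30 °C | detection = OD615 absorbance reading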

Growth inhibition, inactive:
CCOC(=O)c1ccc(NS(=O)(=O)c2ccc3c(c2)oc(=O)n3C)cc1 3.2%
O=C(Nc1ccc2c(c1)OCCO2)NC1CCCCC1 4.4%
O=C(CSc1nnnn1-c1ccccc1Cl)Nc1ccc2c(c1)OCCO2 3.15%
COc1ccc(-c2nc(CSCC(=O)NCc3ccc4c(c3)OCO4)c(C)o2)cc1OC -12.2%
Cc1cnc(NC(=O)CSc2nnc(COc3c(C)cccc3C)o2)s1 -2.15%
Cc1cccc(C2CC(c3ccccc3)Nc3nc(N)nn32)c1 (stereo unspecified) 3.52%
CCc1ccccc1N1CC23C=CC(O2)C(C(=O)O)C3C1=O (stereo unspecified) -5.72%
CCOC(=O)C1CCN(Cc2ccc(F)c(Br)c2)CC1 -1.05%
CCOc1ccccc1N1Cc2cc(C)c(C)cc2C1 -12.1%
CCN1CCN(C(CNC(=O)c2ccc3c(c2)OCO3)c2cccnc2)CC1 (stereo unspecified) -4.73%
O=C(NCCSc1c[nH]c2ccccc12)c1ccco1 -2.81%
COCCNC(=O)CN(C)S(=O)(=O)c1ccc(Br)cc1 -5.76%
COc1cc(C(=O)Nc2cccc(-c3nncn3C)c2)cc(OC)c1OC 4.63%
CN1CCN(Cc2nc3c(c(=O)n(C)c(=O)n3C)n2Cc2ccccc2Cl)CC1 -14.4%
O=C(OCCN=C1NS(=O)(=O)c2ccccc21)C1CC(=O)N(c2ccc(Cl)cc2)C1 (stereo unspecified) -8.43%
COc1cccc2cc(C(=O)OC3CCN(C)CC3)c(=O)oc12 -8.68%
